Experiments:
[1] = Cmax in mouse at 2 mg/kg, iv; format: ADME, organism-based; set-up: dose 2 mg/kg, route intravenous; conditions: in vivo
[2] = biological target: Fibroblast growth factor receptor 1 (Homo sapiens) (UniProt P11362); assay: Binding affinity to wild-type human partial length FGFR1 (P357 to V669 residues) expressed in bacterial expression system assessed as residual binding level at 1 uM by Kinomescan method relative to control
[3] = biological target: Serine/threonine-protein kinase pim-1 (Homo sapiens) (UniProt P11309); assay: Binding affinity to wild-type human partial length PIM1 (A15 to K313 residues) expressed in bacterial expression system assessed as residual binding level at 1 uM by Kinomescan method relative to control
[4] = biological target: Mitogen-activated protein kinase kinase kinase 13 (Homo sapiens) (UniProt O43283); assay: Binding affinity to wild-type human full length LZK (M1 to W966 residues) expressed in mammalian expression system assessed as residual binding level at 1 uM by Kinomescan method relative to control
How it was run: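 Single-point kinome-wide KINOMEscan binding panel, test compound at 1 μM, run by the provider's standard protocol.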

[5] = biological target: Ephrin type-A receptor 7 (Homo sapiens) (UniProt Q15375); assay: Binding affinity to wild-type human partial length EPHA7 (Y608 to S912 residues) expressed in bacterial expression system assessed as residual binding level at 1 uM by Kinomescan method relative to control
[6] = biological target: Ephrin type-A receptor 8 (Homo sapiens) (UniProt P29322); assay: Binding affinity to wild-type human partial length EPHA8 (Q608 to C920 residues) expressed in bacterial expression system assessed as residual binding level at 1 uM by Kinomescan method relative to control
[7] = biological target: Bone morphogenetic protein receptor type-1B (Homo sapiens) (UniProt O00238); assay: Binding affinity to wild-type human partial length BMPR1B (D178 to L502 residues) expressed in mammalian expression system assessed as residual binding level at 1 uM by Kinomescan method relative to control
[8] = biological target: Dual specificity protein kinase CLK4 (Homo sapiens) (UniProt Q9HAZ1); assay: Binding affinity to wild-type human partial length CLK4 (R135 to K481 residues) expressed in bacterial expression system assessed as residual binding level at 1 uM by Kinomescan method relative to control
[9] = biological target: Protein-tyrosine kinase 6 (Homo sapiens) (UniProt Q13882); assay: Binding affinity to wild-type human partial length BRK (L166 to T451 residues) expressed in bacterial expression system assessed as residual binding level at 1 uM by Kinomescan method relative to control
[10] = biological target: Wee1-like protein kinase 2 (Homo sapiens) (UniProt P0C1S8); assay: Binding affinity to wild-type human partial length WEE2 (M204 to K492 residues) expressed in bacterial expression system assessed as residual binding level at 1 uM by Kinomescan method relative to control
[11] = biological target: Eukaryotic translation initiation factor 2-alpha kinase 1 (Homo sapiens) (UniProt Q9BQI3); assay: Binding affinity to wild-type human partial length EIF2AK1 (Q147 to E603 residues) expressed in mammalian expression system assessed as residual binding level at 1 uM by Kinomescan method relative to control
[12] = biological target: Ribosomal protein S6 kinase alpha-1 (Homo sapiens) (UniProt Q15418); assay: Binding affinity to wild-type human partial length C-terminal RSK1 kinase domain 2 (P360 to L681 residues) expressed in bacterial expression system assessed as residual binding level at 1 uM by Kinomescan method relative to control
[13] = Clearance in mouse at 10 mg/kg, po; format: ADME, organism-based; conditions: in vivo
[14] = test system: Tyrosine-protein kinase ABL1 (Homo sapiens), P00519 [H396P]; assay: Binding affinity to human phosphorylated ABL1 H396P mutant (S229 to K512 residues) expressed in mammalian expression system assessed as residual binding level at 1 uM by Kinomescan method relative to control
How it was run: (§1)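 Kinome-wide selectivity panel run by the KINOMEscan method, with the test compound at a single concentration of 1 μM. Wild-type and mutant kinases were profiled in the same screen.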

[15] = test system: Mast/stem cell growth factor receptor Kit (Homo sapiens), P10721 [UNDEFINED MUTATION]; assay: Binding affinity to human partial length KIT V559D/V654 double mutant (Y545 to D952 residues) expressed in bacterial expression system assessed as residual binding level at 1 uM by Kinomescan method relative to control; how it was run: as §1
[16] = biological target: Hepatocyte growth factor receptor (Homo sapiens) (UniProt P08581); assay: Binding affinity to wild-type human partial length MET (D1010 to S1367 residues) expressed in bacterial expression system assessed as residual binding level at 1 uM by Kinomescan method relative to control
[17] = test system: Tyrosine-protein kinase ABL1 (Homo sapiens), P00519 [T315I]; assay: Binding affinity to human non-phosphorylated ABL1 T315I mutant (S229 to K512 residues) expressed in mammalian expression system assessed as residual binding level at 1 uM by Kinomescan method relative to control; how it was run: as §1
[18] = biological target: Serine/threonine-protein kinase 25 (Homo sapiens) (UniProt O00506); assay: Binding affinity to wild-type human partial length YSK1 (V14 to H295 residues) expressed in bacterial expression system assessed as residual binding level at 1 uM by Kinomescan method relative to control
[19] = biological target: Serine/threonine-protein kinase Nek5 (Homo sapiens) (UniProt Q6P3R8); assay: Binding affinity to wild-type human partial length NEK5 (M1 to M279 residues) expressed in bacterial expression system assessed as residual binding level at 1 uM by Kinomescan method relative to control
[20] = biological target: Mitogen-activated protein kinase kinase kinase kinase 2 (Homo sapiens) (UniProt Q12851); assay: Binding affinity to wild-type human partial length MAP4K2 (M1 to G318 residues) expressed in mammalian expression system assessed as residual binding level at 1 uM by Kinomescan method relative to control
[21] = biological target: MAP kinase-activated protein kinase 5 (Homo sapiens) (UniProt Q8IW41); assay: Binding affinity to wild-type human partial length MAPKAPK5 (M1 to D322 residues) expressed in mammalian expression system assessed as residual binding level at 1 uM by Kinomescan method relative to control
[22] = biological target: Mitogen-activated protein kinase kinase kinase 3 (Homo sapiens) (UniProt Q99759); assay: Binding affinity to wild-type human partial length MAP3K3 (E320 to Y626 residues) expressed in mammalian expression system assessed as residual binding level at 1 uM by Kinomescan method relative to control
[23] = biological target: Serine/threonine-protein kinase MRCK gamma (Homo sapiens) (UniProt Q6DT37); assay: Binding affinity to wild-type human partial length DMPK2 (S46 to S408 residues) expressed in bacterial expression system assessed as residual binding level at 1 uM by Kinomescan method relative to control
[24] = biological target: Mitogen-activated protein kinase 4 (Homo sapiens) (UniProt P31152); assay: Binding affinity to wild-type human partial length ERK4 (M1 to L365 residues) expressed in bacterial expression system assessed as residual binding level at 1 uM by Kinomescan method relative to control
[25] = biological target: Ephrin type-A receptor 1 (Homo sapiens) (UniProt P21709); assay: Binding affinity to wild-type human partial length EPHA1 (V588 to I913 residues) expressed in bacterial expression system assessed as residual binding level at 1 uM by Kinomescan method relative to control

C=CC(=O)Nc1cc(Nc2ncc(Cl)c(Nc3ccccc3S(=O)(=O)C(C)C)n2)c(OC)cc1N(C)CCN(C)C
Cmax [1]: 882 ng/mL | Activity [2]: 3.7% | Activity [3]: 83% | Activity [4]: 73% | Activity [5]: 68% | Activity [6]: 97% | Activity [7]: 0% | Activity [8]: 15% | Activity [9]: 0.4% | Activity [10]: 93% | Activity [11]: 72% | Activity [12]: 44% | CL/F [13]: 115 mL/min/kg | Activity [14]: 5.5% | Activity [15]: 57% | Activity [16]: 30% | Activity [17]: 0.9% | Activity [18]: 81% | Activity [19]: 80% | Activity [20]: 77% | Activity [21]: 100% | Activity [22]: 17% | Activity [23]: 91% | Activity [24]: 82% | Activity [25]: 12%

Source: ChEMBL document CHEMBL4382192, “Discovery of a potent dual ALK and EGFR T790M inhibitor” (Eur J Med Chem, 2017)
